Data as given in ChEMBL document CHEMBL1149196 (J Med Chem, 2004).

Columns and labels:
[1] = molecular target: Sodium-dependent dopamine transporter (Rattus norvegicus, UniProt P23977); experiment: Ability to inhibit high affinity uptake of [3H]DA at Dopamine transporter (DAT) using rat brain striatum; format: tissue-based
Procedure, shortened: (§1)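 Rat synaptosomal (P2) uptake: striatum for DAT, midbrain for SERT, parietal/occipital cortex for NET, in modified KRH pH 7.4 with nialamide. Drug preincubated 30 min at 4 °C, then 15 min at 37 °C. [3H]amine final ~5 nM (DA, 5-HT) or 9 nM (NE), 5 min uptake, stopped with cold Na-free buffer and filtered. Background from 0 °C tubes. IC50 converted to Ki by Cheng–Prusoff. Mean ± SE, ≥3 experiments.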

[2] = molecular target: Norepinephrine transporter (Rattus norvegicus, UniProt Q9WTR4); experiment: Ability to inhibit high affinity uptake of [3H]NE at Norepinephrine transporter (NET) using rat brain parietal/occipital cortex; format: tissue-based; procedure, shortened: as §1
[3] = molecular target: T1, Sodium-dependent serotonin transporter (Rattus norvegicus, UniProt P31652); experiment: (§2) Ability to inhibit high affinity uptake of [3H]-5-HT at Serotonin transporter (SERT) using rat midbrain; format: tissue-based; procedure, shortened: as §1
Target sequence in this assay (P31652 whole entry): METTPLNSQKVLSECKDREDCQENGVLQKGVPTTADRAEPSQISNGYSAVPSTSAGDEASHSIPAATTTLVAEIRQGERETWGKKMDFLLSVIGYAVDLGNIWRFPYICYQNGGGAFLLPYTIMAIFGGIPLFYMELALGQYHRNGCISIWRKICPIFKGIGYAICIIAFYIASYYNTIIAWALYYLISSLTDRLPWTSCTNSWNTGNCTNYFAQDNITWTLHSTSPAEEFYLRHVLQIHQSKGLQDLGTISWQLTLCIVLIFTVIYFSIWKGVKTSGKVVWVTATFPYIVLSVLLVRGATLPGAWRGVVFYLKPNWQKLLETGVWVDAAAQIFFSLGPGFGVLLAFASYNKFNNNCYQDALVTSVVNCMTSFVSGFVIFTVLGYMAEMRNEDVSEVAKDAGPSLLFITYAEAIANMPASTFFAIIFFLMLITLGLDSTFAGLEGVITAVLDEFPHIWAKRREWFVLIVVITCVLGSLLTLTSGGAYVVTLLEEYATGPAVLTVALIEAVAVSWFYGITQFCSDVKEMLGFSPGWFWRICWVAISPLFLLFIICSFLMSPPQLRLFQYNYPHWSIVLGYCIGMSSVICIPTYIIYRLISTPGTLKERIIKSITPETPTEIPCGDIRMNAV

[4] = molecular target: Monoamine transporters; serotonin & dopamine (Rattus norvegicus) (UniProt P31652+P23977); experiment: Ratio of affinity for serotonin transporter to that of dopamine transporter; format: protein assay
Procedure, shortened: (§3)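 Ratios of Ki values from rat synaptosomal [3H]amine uptake inhibition at SERT (midbrain), DAT (striatum) and NET (parietal/occipital cortex). Ki came from IC50 via Cheng–Prusoff.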

[5] = molecular target: Monoamine transporters; Norepinephrine & serotonin (Rattus norvegicus) (UniProt P31652+Q9WTR4); experiment: Ratio of affinity for Norepinephrine transporter to that of Serotonin transporter; format: protein assay; procedure, shortened: as §3
[6] = molecular target: T1, Sodium-dependent serotonin transporter; experiment: as §2; format: tissue-based; remark: listed apart in the source
Procedure, shortened: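 Rat midbrain P2 synaptosomes in ice-cold modified KRH buffer (pH 7.4, with 0.01 mM nialamide). Drug preincubated 30 min at 4 °C, then 15 min at 37 °C. Uptake started with ~5 nM [3H]5-HT (final) and run 5 min. Stopped with cold sodium-free glucosamine buffer and GF/C filtration. IC50 by LIGAND, converted to Ki by Cheng–Prusoff. Mean ± SE of ≥3 experiments.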
Target sequence in this assay (P31652 whole entry, looked up): as the sequence (P31652 whole entry) above

Norepinephrine transporter, sequence (Q9WTR4 whole entry): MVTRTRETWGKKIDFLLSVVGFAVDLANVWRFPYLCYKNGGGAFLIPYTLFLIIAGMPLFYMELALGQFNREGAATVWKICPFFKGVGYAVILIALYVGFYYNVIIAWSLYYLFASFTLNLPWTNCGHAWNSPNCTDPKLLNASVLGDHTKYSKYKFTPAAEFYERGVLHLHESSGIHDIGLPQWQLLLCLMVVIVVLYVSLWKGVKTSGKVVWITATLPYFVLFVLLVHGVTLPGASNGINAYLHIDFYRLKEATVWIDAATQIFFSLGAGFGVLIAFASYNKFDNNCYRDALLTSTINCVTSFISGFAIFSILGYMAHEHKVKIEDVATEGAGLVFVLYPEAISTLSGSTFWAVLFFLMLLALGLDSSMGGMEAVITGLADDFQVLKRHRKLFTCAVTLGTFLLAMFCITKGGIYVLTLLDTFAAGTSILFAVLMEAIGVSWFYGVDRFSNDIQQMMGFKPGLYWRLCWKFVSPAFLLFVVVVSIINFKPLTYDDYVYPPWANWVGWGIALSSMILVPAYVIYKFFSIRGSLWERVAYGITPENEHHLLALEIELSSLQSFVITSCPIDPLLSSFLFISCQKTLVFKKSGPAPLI
Sodium-dependent dopamine transporter, sequence (P23977 whole entry): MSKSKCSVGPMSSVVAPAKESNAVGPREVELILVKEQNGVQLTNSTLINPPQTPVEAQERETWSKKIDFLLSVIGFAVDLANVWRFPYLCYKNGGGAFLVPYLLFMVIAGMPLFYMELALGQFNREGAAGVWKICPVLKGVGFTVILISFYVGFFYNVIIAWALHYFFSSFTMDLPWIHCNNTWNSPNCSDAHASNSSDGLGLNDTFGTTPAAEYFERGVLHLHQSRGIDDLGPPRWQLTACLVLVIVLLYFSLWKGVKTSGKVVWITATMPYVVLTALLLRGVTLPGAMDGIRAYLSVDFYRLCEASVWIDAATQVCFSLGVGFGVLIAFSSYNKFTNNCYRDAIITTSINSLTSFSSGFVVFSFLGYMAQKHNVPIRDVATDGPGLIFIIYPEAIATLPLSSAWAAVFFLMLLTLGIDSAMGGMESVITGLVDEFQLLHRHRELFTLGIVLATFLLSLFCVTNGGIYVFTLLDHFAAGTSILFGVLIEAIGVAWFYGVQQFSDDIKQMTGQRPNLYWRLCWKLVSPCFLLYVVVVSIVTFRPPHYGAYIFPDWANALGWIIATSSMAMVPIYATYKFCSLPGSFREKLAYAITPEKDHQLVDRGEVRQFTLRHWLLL
Monoamine transporters; serotonin & dopamine (Rattus norvegicus), sequence (P23977 whole entry, looked up): as the sequence (P23977 whole entry) above
Monoamine transporters; serotonin & dopamine (Rattus norvegicus), sequence (P31652 whole entry, looked up): as the sequence (P31652 whole entry) above

Row | Structure (SMILES) | Ki [1] [nM] | Ki [2] [nM] | Ki [3] [nM] | Ratio [4] | Ratio [5] | Ki [6] [nM]
1 | CCOC(=O)C[C@H]1CN(C)CC[C@@H]1c1ccc(Cl)cc1 | 79 | 101 | 191 | 2.4 | 0.53 | 
2 | CN1CC[C@H](c2ccc(Cl)cc2)[C@@H](C(=O)OCCCCCc2ccccc2)C1 | 53 | 382 | 1790 | 34 | 0.21 | 
3 | CNC(=O)C[C@H]1CN(C)CC[C@@H]1c1ccc(Cl)cc1 |  | 251 | 2270 | 2.5 | 0.11 | 
4 | CN1CC[C@H](c2ccc(Cl)cc2)[C@@H](CCCF)C1 | 43 | 356 | 5190 | 120 | 0.069 | 
5 | CN1CC[C@H](c2ccc(Cl)cc2)[C@@H](CC(=O)O)C1 | 3010 | 3810 | > 10000 |  |  | 
6 | CN1CC[C@H](c2ccc(Cl)cc2)[C@@H](CC(=O)N(C)C)C1 | 16 | 46 | 1990 | 125 | 0.023 | 
7 | CCNC(=O)OC[C@H]1CN(C)CC[C@@H]1c1ccc(Cl)cc1 | 181 | 100 | 854 | 4.7 | 0.12 | 
8 | COC(=O)CC[C@H]1CN(C)CC[C@@H]1c1ccc(Cl)cc1 | 68 | 31 | 255 | 3.8 | 0.12 | 
9 | CN1CC[C@H](c2ccc(Cl)cc2)C(C(=O)Oc2ccccc2)C1 (some centres not stated) | 906 | 2180 | 2120 | 2.3 | 1 | 
10 | CN1CC[C@H](c2ccc(Cl)cc2)[C@@H](CC(=O)N(C)Cc2ccccc2)C1 | 165 | 32 | 66 | 0.4 | 0.49 | 
11 | CN1CC[C@H](c2ccc(Cl)cc2)[C@@H](C(=O)OC(C)(C)C)C1 | 318 | 350 | 5750 | 18 | 0.061 | 
12 | CN1CC[C@H](c2ccc(Cl)cc2)[C@@H](CCC(=O)NC23CC4CC(CC(C4)C2)C3)C1 | 446 | 152 | 585 | 1.3 | 0.26 | 
13 | CN1CC[C@H](c2ccc(Cl)cc2)C(C(=O)N2CCCC2)C1 (some centres not stated) |  | 2000 |  |  |  | 
14 | CN1CC[C@H](c2ccc(Cl)cc2)[C@@H](COC(=O)c2ccccc2)C1 | 273 | 389 | 296 | 1.1 | 1.3 | 
15 | CCC[C@H]1CN(C)CC[C@@H]1c1ccc(Cl)cc1 | 20 | 6.5 | 228 | 11 | 0.029 | 
16 | CN1CC[C@H](c2ccc(Cl)cc2)[C@@H](CCCO)C1 | 16 | 564 | 2810 | 175 | 0.2 | 
17 | CN1CC[C@H](c2ccc(Cl)cc2)[C@@H](CC(=O)NCc2ccccc2)C1 | 270 | 107 | 191 | 0.71 | 0.56 | 
18 | C=CCOC[C@H]1CN(C)CC[C@@H]1c1ccc(Cl)cc1 | 60 | 20 | 231 | 3.9 | 0.087 | 
19 | CC(=O)OC[C@H]1CN(C)CC[C@@H]1c1ccc(Cl)cc1 | 599 | 235 | 901 | 1.5 | 0.26 | 
20 | CN1CC[C@H](c2ccc(Cl)cc2)[C@@H](CC(=O)NC23CC4CC(CC(C4)C2)C3)C1 | 706 | 1080 | 376 | 0.53 | 2.9 | 
21 | COC(=O)/C=C/[C@H]1CN(C)CC[C@@H]1c1ccc(Cl)cc1 | 53 | 272 | 501 | 9.5 | 0.54 | 
22 | CN1CC[C@H](c2ccc(Cl)cc2)[C@@H](C(=O)O)C1 |  |  | 131000 | 0.76 | 2.2 | 282000
23 | CN1CC[C@H](c2ccc(Cl)cc2)[C@@H](CCC(=O)O)C1 | 1300 | 425 | 4540 | 3.5 | 0.094 | 
24 | CN1CC[C@H](c2ccc(Cl)cc2)[C@@H](COC(=O)NC23CC4CC(CC(C4)C2)C3)C1 | 56 | 56 | 37 | 0.66 | 1.5 | 
25 | CN1CC[C@H](c2ccc(Cl)cc2)[C@@H](COC(=O)Nc2ccccc2)C1 | 91 | 33 | 1290 | 14 | 0.026 | 
26 | CN1CC[C@H](c2ccc(Cl)cc2)[C@@H](CCC(=O)Nc2ccccc2)C1 | 201 | 56 | 354 | 1.8 | 0.16 | 
27 | CN1CC[C@H](c2ccc(Cl)cc2)C(C(=O)N(C)C)C1 (some centres not stated) | 2140 | 569 | 18900 | 8.8 | 0.03 | 
28 | CN1CC[C@H](c2ccc(Cl)cc2)[C@@H](CC(=O)OCCCc2ccccc2)C1 | 36 | 48 | 82 | 2.3 | 0.59 | 
